# The source made the active and inactive calls. No cut-off for these calls is given here.
# What was measured:
# [1] = molecular target: Sterol 14-alpha demethylase (Trypanosoma cruzi (strain CL Brener)) (UniProt Q7Z1V1); assay: Inhibition of sterol 14-alpha-demethylase in Trypanosoma cruzi epimastigotes infected in BESM cells assessed as reduction in fecosterol content at 5 uM after 72 hrs; format: cell-based
# Summary of the method: (§1)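 Log-phase epimastigotes were grown axenically in BHT medium (fetal bovine serum, brain heart infusion) and exposed to 5 μM compound for 72 h, with untreated parasites as the control. Pellets were washed in PBS, extracted in chloroform for 24 h at room temperature, BSTFA-derivatized, and sterols were analysed by GC-MS on a DB5-MS column (200→300°C at 15°C/min).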
# [2] = molecular target: Sterol 14-alpha demethylase (Trypanosoma cruzi (strain CL Brener)) (UniProt Q7Z1V1); assay: Inhibition of sterol 14-alpha-demethylase in Trypanosoma cruzi amastigotes infected in BESM cell assessed as abnormalities in nuclear membrane at 0.25 uM after 72 hrs by electron microscopy; format: cell-based
# [3] = molecular target: Sterol 14-alpha demethylase (Trypanosoma cruzi (strain CL Brener)) (UniProt Q7Z1V1); assay: Inhibition of sterol 14-alpha-demethylase in Trypanosoma cruzi amastigotes infected in BESM cell assessed as blebbing of the cell membrane at 0.25 uM after 48 hrs by electron microscopy; format: cell-based
# [4] = molecular target: Sterol 14-alpha demethylase (Trypanosoma cruzi (strain CL Brener)) (UniProt Q7Z1V1); assay: Inhibition of sterol 14-alpha-demethylase in Trypanosoma cruzi amastigotes infected in BESM cell assessed as swelling of nuclear membrane at 0.25 uM after 48 hrs by electron microscopy; format: cell-based
# [5] = molecular target: Sterol 14-alpha demethylase (Trypanosoma cruzi (strain CL Brener)) (UniProt Q7Z1V1); assay: Inhibition of sterol 14-alpha-demethylase in Trypanosoma cruzi epimastigotes infected in BESM cells assessed as reduction in episterol content at 5 uM after 72 hrs; format: cell-based; summary of the method: as §1
# [6] = molecular target: Sterol 14-alpha demethylase (Trypanosoma cruzi (strain CL Brener)) (UniProt Q7Z1V1); assay: Inhibition of sterol 14-alpha-demethylase in Trypanosoma cruzi epimastigotes infected in BESM cell assessed as cell death at 0.25 uM after 72 hrs by electron microscopy; format: cell-based
# [7] = molecular target: Sterol 14-alpha demethylase (Trypanosoma cruzi (strain CL Brener)) (UniProt Q7Z1V1); assay: Inhibition of sterol 14-alpha-demethylase in Trypanosoma cruzi amastigotes infected in BESM cell assessed as cell death at 0.25 uM after 72 hrs by electron microscopy
# [8] = molecular target: Sterol 14-alpha demethylase (Trypanosoma cruzi (strain CL Brener)) (UniProt Q7Z1V1); assay: Inhibition of sterol 14-alpha-demethylase in Trypanosoma cruzi epimastigotes infected in BESM cells assessed as accumulation of lanosterol and eburicol precursors at 5 uM after 72 hrs; format: cell-based; summary of the method: as §1
# [9] = molecular target: Sterol 14-alpha demethylase (Trypanosoma cruzi (strain CL Brener)) (UniProt Q7Z1V1); assay: Inhibition of sterol 14-alpha-demethylase in Trypanosoma cruzi amastigotes infected in BESM cell assessed as abnormalities in nuclear DNA at 0.25 uM after 72 hrs by electron microscopy; format: cell-based
# [10] = molecular target: Sterol 14-alpha demethylase (Trypanosoma cruzi (strain CL Brener)) (UniProt Q7Z1V1); assay: Inhibition of sterol 14-alpha-demethylase in Trypanosoma cruzi epimastigotes infected in BESM cell assessed as effect on cell division at 0.25 uM after 72 hrs by electron microscopy; format: cell-based
# [11] = molecular target: Sterol 14-alpha demethylase (Trypanosoma cruzi (strain CL Brener)) (UniProt Q7Z1V1); assay: Inhibition of sterol 14-alpha-demethylase in Trypanosoma cruzi amastigotes infected in BESM cells assessed as reduction in fecosterol content at 5 uM after 72 hrs; format: cell-based
# Summary of the method: (§2)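 T. cruzi CA-I/72 amastigotes were grown in BESM cells in RPMI 1640 with 5% heat-inactivated FCS at 37°C under 5% CO2. Monolayers were infected for 24 h, then the medium was replaced with 5 μM compound or DMSO; noninfected BESM cells served as a control. Lipids were extracted with chloroform, TMS-derivatized with BSTFA for 2 h, and sterols identified by GC-MS from [M−90]+ and [M+73]+ ions.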
# [12] = molecular target: Sterol 14-alpha demethylase (Trypanosoma cruzi (strain CL Brener)) (UniProt Q7Z1V1); assay: Inhibition of sterol 14-alpha-demethylase in Trypanosoma cruzi epimastigotes infected in BESM cell assessed as abnormalities in nuclear membrane at 0.25 uM after 72 hrs by electron microscopy; format: cell-based
# [13] = molecular target: Sterol 14-alpha demethylase (Trypanosoma cruzi (strain CL Brener)) (UniProt Q7Z1V1); assay: Inhibition of sterol 14-alpha-demethylase in Trypanosoma cruzi epimastigotes infected in BESM cell assessed as abnormalities in nuclear DNA at 0.25 uM after 72 hrs by electron microscopy; format: cell-based
# [14] = molecular target: Sterol 14-alpha demethylase (Trypanosoma cruzi (strain CL Brener)) (UniProt Q7Z1V1); assay: Inhibition of sterol 14-alpha-demethylase in Trypanosoma cruzi amastigotes infected in BESM cells assessed as reduction in episterol content at 5 uM after 72 hrs; format: cell-based; summary of the method: as §2
# [15] = molecular target: Sterol 14-alpha demethylase (Trypanosoma cruzi (strain CL Brener)) (UniProt Q7Z1V1); assay: Inhibition of sterol 14-alpha-demethylase in Trypanosoma cruzi amastigotes infected in BESM cell assessed as appearance of large autophagic vesicles at 0.25 uM after 48 hrs by electron microscopy; format: cell-based
# [16] = molecular target: Sterol 14-alpha demethylase (Trypanosoma cruzi (strain CL Brener)) (UniProt Q7Z1V1); assay: Inhibition of sterol 14-alpha-demethylase in Trypanosoma cruzi amastigotes infected in BESM cells assessed as accumulation of lanosterol and eburicol precursors at 5 uM after 72 hrs; format: cell-based; summary of the method: as §2
# [17] = molecular target: Sterol 14-alpha demethylase (Trypanosoma cruzi (strain CL Brener)) (UniProt Q7Z1V1); settings: BESM, 10 uM
# [18] = molecular target: Sterol 14-alpha demethylase (Trypanosoma cruzi (strain CL Brener)) (UniProt Q7Z1V1); settings: BESM, 10 uM; remark: listed apart in the source
# [19] = molecular target: Sterol 14-alpha demethylase (Trypanosoma cruzi (strain CL Brener)) (UniProt Q7Z1V1); settings: BESM, 10 uM; remark: listed apart in the source
# [20] = molecular target: Sterol 14-alpha demethylase (Trypanosoma cruzi (strain CL Brener)) (UniProt Q7Z1V1); settings: BESM, 10 uM; remark: listed apart in the source
# [21] = molecular target: Sterol 14-alpha demethylase (Trypanosoma cruzi (strain CL Brener)) (UniProt Q7Z1V1); settings: BESM, 10 uM; remark: listed apart in the source
# [22] = molecular target: Sterol 14-alpha demethylase (Trypanosoma cruzi (strain CL Brener)) (UniProt Q7Z1V1); settings: BESM, 10 uM; remark: listed apart in the source
# [23] = molecular target: Sterol 14-alpha demethylase (Trypanosoma cruzi (strain CL Brener)) (UniProt Q7Z1V1); settings: BESM, 10 uM; remark: listed apart in the source
# Trypanosoma cruzi [24] = assay: Antimicrobial activity against Trypanosoma cruzi infected in C3H mouse at 40 mg/kg, ip BID administered 24 hrs post infection measured after 12 days; format: functional, organism-based; set-up: dose 40 mg/kg
# Summary of the method: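 Female C3H mice (7–8 weeks, 17.5–18.0 g, five per group) infected i.p. with 10⁶ tissue-culture trypomastigotes of T. cruzi CA-I/72. Dosing began 24 h postinfection: i.p. in 100 μl of 60% DMSO–40% ddH₂O, twice daily for 30 days. An untreated infected group served as control. Mice were scored for clinical signs (ascitic abdomen, hind-leg weakness) at day 12 postinfection.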
# [25] = molecular target: Sterol 14-alpha demethylase (Trypanosoma cruzi (strain CL Brener)) (UniProt Q7Z1V1); settings: BESM, 10 uM; remark: listed apart in the source
# [26] = molecular target: Sterol 14-alpha demethylase (Trypanosoma cruzi (strain CL Brener)) (UniProt Q7Z1V1); settings: BESM, 10 uM; remark: listed apart in the source
# [27] = molecular target: Sterol 14-alpha demethylase (Trypanosoma cruzi (strain CL Brener)) (UniProt Q7Z1V1); settings: BESM, 10 uM; remark: listed apart in the source
# Trypanosoma cruzi [28] = assay: Antimicrobial activity against Trypanosoma cruzi infected in C3H mouse at 50 mg/kg, ip BID administered 24 hrs post infection measured after 12 days; format: functional, organism-based; set-up: dose 50 mg/kg
# Summary of the method: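 Female C3H mice (7–8 weeks, 17.5–18.0 g, five per group) infected i.p. with 10⁶ tissue-culture trypomastigotes of T. cruzi CA-I/72. The cruzain cysteine-protease inhibitor was given from 24 h postinfection: i.p. in 100 μl of 30% DMSO–70% ddH₂O, twice daily for 30 days. An untreated infected group served as control. Clinical signs (ascites, hind-leg weakness) were assessed at day 12 postinfection.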
# Sterol 14-alpha demethylase (Trypanosoma cruzi (strain CL Brener)), sequence (Q7Z1V1 whole entry, looked up, the tested form may be a part): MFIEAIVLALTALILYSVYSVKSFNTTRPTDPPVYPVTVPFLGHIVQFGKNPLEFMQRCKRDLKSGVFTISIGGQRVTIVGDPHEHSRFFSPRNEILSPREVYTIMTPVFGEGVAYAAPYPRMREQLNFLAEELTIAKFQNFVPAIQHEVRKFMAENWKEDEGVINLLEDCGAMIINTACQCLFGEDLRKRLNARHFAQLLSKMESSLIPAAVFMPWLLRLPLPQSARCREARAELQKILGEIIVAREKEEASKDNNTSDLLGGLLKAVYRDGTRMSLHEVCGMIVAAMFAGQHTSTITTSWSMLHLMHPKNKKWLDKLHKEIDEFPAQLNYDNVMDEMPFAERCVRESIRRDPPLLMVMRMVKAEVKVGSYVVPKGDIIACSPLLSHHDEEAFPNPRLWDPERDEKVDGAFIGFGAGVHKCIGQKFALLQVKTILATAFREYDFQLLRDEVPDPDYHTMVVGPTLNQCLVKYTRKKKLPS
structure (smiles),measurement,setting,value
CC[C@@H]([C@H](C)O)n1ncn(-c2ccc(N3CCN(c4ccc(OC[C@@H]5CO[C@@](Cn6cncn6)(c6ccc(F)cc6F)C5)cc4)CC3)cc2)c1=O,inhibition,[1],Active
same,inhibition,[2],Active
same,inhibition,[3],Active
same,inhibition,[4],Active
same,inhibition,[5],Active
same,inhibition,[6],inactive
same,inhibition,[7],Active
same,inhibition,[8],Active
same,inhibition,[9],Active
same,inhibition,[10],inactive
same,inhibition,[11],Active
same,inhibition,[12],inactive
same,inhibition,[13],inactive
same,inhibition,[14],Active
same,inhibition,[15],Active
same,inhibition,[16],Active
CC1CCC(C(=O)NC(Cc2c[nH]c3ccccc23)C(=O)Nc2ccncc2)CC1 (centres undefined),inhibition,[1],Active
same,inhibition,[17],inactive
same,inhibition,[18],Active
same,inhibition,[19],Active
same,inhibition,[20],Active
same,inhibition,[5],Active
same,inhibition,[21],inactive
same,inhibition,[22],Active
same,inhibition,[23],inactive
same,inhibition,[8],Active
same,Activity,Trypanosoma cruzi [24],Active
same,inhibition,[25],Active
same,inhibition,[11],Active
same,inhibition,[26],Active
same,inhibition,[27],inactive
same,inhibition,[14],Active
same,inhibition,[16],Active
CN1CCN(C(=O)N[C@@H](Cc2ccccc2)C(=O)N[C@H](/C=C/S(=O)(=O)c2ccccc2)CCc2ccccc2)CC1,Activity,Trypanosoma cruzi [28],Active

# Reference: ChEMBL document CHEMBL1255502, “A nonazole CYP51 inhibitor cures Chagas' disease in a mouse model of acute infection” (Antimicrob Agents Chemother, 2010)
